Reference: ChEMBL document CHEMBL4706704, “Potential of substituted quinazolines to interact with multiple targets in the treatment of cancer” (Bioorg Med Chem, 2021)

Columns and labels:
Chorioallantoic membrane [1] = assay: Antiangiogenic activity in Leghorn chicken fertilized egg chorioallantoic membrane assessed as reduction in VEGF/bFGF stimulated neovascularization after 40 hrs by microscopic based CAM assay; type: functional, tissue-based; details: Gallus gallus
Method in brief: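 VEGF/bFGF applied at saturation to a testing disk on the CAM. Compounds at various doses were added to the same disk 8 h later, then incubated 40 h more. Vessels were counted in 5–7 grids at 7.5X. Values are percent of growth-factor-only. IC50 by non-linear regression, 2–3 experiments, 2–5 replicates each.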

[2] = target: T1, Epidermal growth factor receptor (Homo sapiens, UniProt P00533); assay: Inhibition of EGFR in human A431 cells preincubated for 60 mins followed by EGF stimulation and measured after 10 mins by ELISA; type: cell-based, A-431
T1 sequence (P00533 whole entry): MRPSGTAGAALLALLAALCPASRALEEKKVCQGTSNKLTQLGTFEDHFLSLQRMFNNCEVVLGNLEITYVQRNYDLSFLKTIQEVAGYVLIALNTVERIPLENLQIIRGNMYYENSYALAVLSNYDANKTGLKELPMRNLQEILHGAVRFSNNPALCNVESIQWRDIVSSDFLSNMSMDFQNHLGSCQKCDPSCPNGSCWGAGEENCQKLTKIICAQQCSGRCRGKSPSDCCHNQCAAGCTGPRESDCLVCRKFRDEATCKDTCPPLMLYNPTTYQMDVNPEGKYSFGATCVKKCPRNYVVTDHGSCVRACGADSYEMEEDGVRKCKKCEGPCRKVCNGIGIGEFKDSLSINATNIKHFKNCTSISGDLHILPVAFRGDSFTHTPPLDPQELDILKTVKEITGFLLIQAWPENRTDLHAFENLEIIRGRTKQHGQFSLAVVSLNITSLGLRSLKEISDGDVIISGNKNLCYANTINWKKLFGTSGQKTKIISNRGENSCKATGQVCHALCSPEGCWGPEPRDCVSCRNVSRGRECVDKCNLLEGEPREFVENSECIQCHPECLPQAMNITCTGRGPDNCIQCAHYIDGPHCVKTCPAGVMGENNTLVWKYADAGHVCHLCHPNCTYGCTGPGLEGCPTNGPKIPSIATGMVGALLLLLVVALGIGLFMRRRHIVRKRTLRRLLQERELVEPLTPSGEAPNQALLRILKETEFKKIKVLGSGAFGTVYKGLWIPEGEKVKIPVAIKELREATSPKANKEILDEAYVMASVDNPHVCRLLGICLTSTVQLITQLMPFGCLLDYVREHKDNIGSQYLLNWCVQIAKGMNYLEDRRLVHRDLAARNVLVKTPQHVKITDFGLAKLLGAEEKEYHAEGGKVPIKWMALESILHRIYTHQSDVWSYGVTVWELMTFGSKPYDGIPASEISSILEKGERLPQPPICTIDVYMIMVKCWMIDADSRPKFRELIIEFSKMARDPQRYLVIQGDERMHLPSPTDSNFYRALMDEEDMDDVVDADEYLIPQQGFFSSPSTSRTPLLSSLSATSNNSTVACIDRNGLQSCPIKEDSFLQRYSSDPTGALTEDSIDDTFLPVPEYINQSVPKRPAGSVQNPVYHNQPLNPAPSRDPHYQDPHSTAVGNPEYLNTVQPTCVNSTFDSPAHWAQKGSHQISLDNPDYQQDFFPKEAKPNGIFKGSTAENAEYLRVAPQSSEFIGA

[3] = Induction of microtubule depolymerization in rat A10 cells incubated for over night by immunofluorescence method; type: cell-based
Method in brief: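 Rat A-10 cells were exposed overnight, fixed in cold methanol and stained for microtubules by indirect immunofluorescence with a β-tubulin antibody.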

MDA-MB-435 = assay: Antiproliferative activity against human MDA-MB-435 cells assessed as reduction in cell viability by Sulforhodamine B assay; type: functional, cell-based
Method in brief: (§1)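 SRB proliferation/cytotoxicity assay; parental lines obtained from ATCC. The HeLa WT-βIII line was generated as described in earlier work. IC50 is the average of at least 3 independent experiments, each run with triplicate points.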

Chorioallantoic membrane [4] = assay: Potency index, ratio IC50 for erlotinib to IC50 for test compound for antiangiogenic activity in Leghorn chicken fertilized egg chorioallantoic membrane; type: functional, tissue-based; details: Gallus gallus
HeLa [5] = assay: Cytotoxicity against human HeLa cells over expressing WT-beta3 assessed as reduction in cell viability by Sulforhodamine B assay; type: functional, cell-based; method in brief: as §1
[6] = Ratio of EC50 for induction of microtubule depolymerization in rat A10 cells to IC50 for antiproliferative activity against human MDA-MB-435 cells
[7] = Resistant index, ratio of IC50 for cytotoxicity against human HeLa cells expressing WT-beta3 to IC50 for cytotoxicity against human HeLa cells; type: functional
A-431 = assay: Cytotoxicity against human A-431 cells assessed as reduction in cell viability by Sulforhodamine B assay; type: functional, cell-based
SK-OV-3 [8] = assay: Cytotoxicity against human SK-OV-3 cells assessed as reduction in cell viability by Sulforhodamine B assay; type: functional, cell-based; method in brief: as §1
[9] = Resistant index, ratio of IC50 for cytotoxicity against human SK-OV-3 cells over expressing MDR1-6/6 cells to IC50 for cytotoxicity against human SK-OV-3 cells; type: functional
[10] = target: T2, Platelet-derived growth factor receptor beta (Homo sapiens, UniProt P09619); assay: Inhibition of PDGFRbeta in human SH-SY5Y cells preincubated for 60 mins followed by PDGF stimulation and measured after 10 mins by ELISA; type: cell-based
T2 sequence (P09619 whole entry): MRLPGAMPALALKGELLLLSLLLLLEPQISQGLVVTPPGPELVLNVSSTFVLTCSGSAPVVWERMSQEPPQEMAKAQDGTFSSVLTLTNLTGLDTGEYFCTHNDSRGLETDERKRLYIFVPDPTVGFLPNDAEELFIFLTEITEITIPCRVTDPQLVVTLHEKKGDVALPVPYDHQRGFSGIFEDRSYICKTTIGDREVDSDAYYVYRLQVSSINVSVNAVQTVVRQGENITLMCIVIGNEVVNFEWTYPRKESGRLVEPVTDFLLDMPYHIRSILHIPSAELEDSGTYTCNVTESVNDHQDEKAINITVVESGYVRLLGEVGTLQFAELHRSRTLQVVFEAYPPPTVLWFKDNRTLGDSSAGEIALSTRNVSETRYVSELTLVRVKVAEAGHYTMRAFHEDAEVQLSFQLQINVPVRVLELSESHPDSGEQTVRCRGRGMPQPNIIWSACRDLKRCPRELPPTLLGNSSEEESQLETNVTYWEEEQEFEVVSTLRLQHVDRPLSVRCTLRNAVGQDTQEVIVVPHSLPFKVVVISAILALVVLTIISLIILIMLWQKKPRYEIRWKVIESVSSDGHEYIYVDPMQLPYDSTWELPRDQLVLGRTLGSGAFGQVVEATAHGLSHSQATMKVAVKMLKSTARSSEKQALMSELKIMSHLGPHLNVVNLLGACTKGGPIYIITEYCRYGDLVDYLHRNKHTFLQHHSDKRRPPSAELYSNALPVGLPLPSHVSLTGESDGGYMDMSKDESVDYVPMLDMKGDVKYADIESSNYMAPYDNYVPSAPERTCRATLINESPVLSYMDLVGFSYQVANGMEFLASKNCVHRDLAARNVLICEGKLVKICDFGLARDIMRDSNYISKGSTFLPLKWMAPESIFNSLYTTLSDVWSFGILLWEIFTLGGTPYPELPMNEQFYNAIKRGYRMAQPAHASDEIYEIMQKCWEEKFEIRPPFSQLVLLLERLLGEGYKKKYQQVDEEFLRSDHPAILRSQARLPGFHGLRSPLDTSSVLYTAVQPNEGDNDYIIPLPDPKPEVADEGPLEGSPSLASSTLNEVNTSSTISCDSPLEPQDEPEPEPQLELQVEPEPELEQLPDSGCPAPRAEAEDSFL

U-251 = assay: Cytotoxicity against human U-251 cells assessed as reduction in cell viability by Sulforhodamine B assay; type: functional, cell-based
SK-OV-3 [11] = assay: Cytotoxicity against human SK-OV-3 cells over expressing MDR1-6/6 assessed as reduction in cell viability by Sulforhodamine B assay; type: functional, cell-based
Method in brief: (§2)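 SRB assay for antiproliferative/cytotoxic effect. HeLa WT-βIII and SK-OV-3-MDR1-6/6 lines were generated as described earlier and run alongside their parental lines.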

[12] = target: T3, Vascular endothelial growth factor receptor 2 (Homo sapiens, UniProt P35968); assay: Inhibition of VEGFR2 in human U251 cells preincubated for 60 mins followed by VEGF stimulation and measured after 10 mins by ELISA; type: cell-based, U-251
T3 sequence (P35968 whole entry): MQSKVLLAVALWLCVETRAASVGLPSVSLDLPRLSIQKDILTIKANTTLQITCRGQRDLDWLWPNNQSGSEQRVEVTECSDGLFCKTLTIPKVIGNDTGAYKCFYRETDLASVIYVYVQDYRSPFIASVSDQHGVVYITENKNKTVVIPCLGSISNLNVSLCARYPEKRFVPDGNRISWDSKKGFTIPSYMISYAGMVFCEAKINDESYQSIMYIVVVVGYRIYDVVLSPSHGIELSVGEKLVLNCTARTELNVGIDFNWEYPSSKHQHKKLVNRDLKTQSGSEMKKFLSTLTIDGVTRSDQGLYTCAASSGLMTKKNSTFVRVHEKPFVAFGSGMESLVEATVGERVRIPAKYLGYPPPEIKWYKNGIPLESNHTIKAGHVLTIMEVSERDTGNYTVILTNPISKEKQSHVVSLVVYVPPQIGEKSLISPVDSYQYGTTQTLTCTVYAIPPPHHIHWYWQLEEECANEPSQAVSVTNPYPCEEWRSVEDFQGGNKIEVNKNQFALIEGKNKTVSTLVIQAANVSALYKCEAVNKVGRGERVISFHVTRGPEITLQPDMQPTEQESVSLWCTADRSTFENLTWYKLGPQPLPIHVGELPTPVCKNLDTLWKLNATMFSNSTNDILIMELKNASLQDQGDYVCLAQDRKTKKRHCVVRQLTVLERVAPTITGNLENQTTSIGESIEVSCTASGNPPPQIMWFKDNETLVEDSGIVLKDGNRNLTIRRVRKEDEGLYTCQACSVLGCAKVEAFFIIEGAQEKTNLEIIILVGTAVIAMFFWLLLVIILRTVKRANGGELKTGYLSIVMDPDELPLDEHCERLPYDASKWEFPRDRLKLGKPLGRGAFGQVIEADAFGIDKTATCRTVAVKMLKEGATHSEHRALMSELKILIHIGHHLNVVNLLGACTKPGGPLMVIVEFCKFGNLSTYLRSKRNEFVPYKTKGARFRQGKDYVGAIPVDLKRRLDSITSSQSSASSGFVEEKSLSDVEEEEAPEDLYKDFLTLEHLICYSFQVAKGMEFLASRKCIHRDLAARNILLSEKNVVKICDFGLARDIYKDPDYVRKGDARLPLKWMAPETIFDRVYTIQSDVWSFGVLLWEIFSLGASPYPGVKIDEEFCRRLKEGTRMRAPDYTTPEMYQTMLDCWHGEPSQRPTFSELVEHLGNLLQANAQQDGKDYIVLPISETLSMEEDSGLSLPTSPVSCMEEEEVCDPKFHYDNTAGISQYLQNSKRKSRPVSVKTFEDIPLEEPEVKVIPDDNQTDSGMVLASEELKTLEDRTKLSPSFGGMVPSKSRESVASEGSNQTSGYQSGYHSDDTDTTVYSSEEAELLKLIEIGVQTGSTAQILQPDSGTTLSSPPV

HeLa [13] = assay: Cytotoxicity against human HeLa cells assessed as reduction in cell viability by Sulforhodamine B assay; type: functional, cell-based; method in brief: as §2
[14] = target: T2, Platelet-derived growth factor receptor beta; assay: Potency index, ratio of IC50 for erlotinib to IC50 for test compound for inhibition of PDGFRbeta in human SH-SY5Y cells; type: cell-based
[15] = target: T1, Epidermal growth factor receptor; assay: Potency index, ratio of IC50 for sunitinib to IC50 for test compound for inhibition of EGFR in human A431 cell; details: A-431
[16] = target: T2, Platelet-derived growth factor receptor beta; assay: Potency index, ratio of IC50 for sunitinib to IC50 for test compound for inhibition of PDGFRbeta in human SH-SY5Y cells; type: cell-based
[17] = target: T3, Vascular endothelial growth factor receptor 2; assay: Potency index, ratio of IC50 for sunitinib to IC50 for test compound for inhibition of VEGFR2 in human U251 cells; type: cell-based; details: U-251
[18] = target: T3, Vascular endothelial growth factor receptor 2; assay: Potency index, ratio of IC50 for erlotinib to IC50 for test compound for inhibition of VEGFR2 in human U251 cells; type: cell-based; details: U-251
Bos taurus [19] = species: Bos taurus; assay: Displacement of [3H]-colchicine from bovine brain tubulin at 5 uM after 10 mins by DEAE-cellulose filter method relative to control; type: tissue-based
Method in brief: (§3)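 Tubulin 0.1 mg/mL (1.0 μM) incubated at 37 °C with 5.0 μM [3H]colchicine and inhibitor at 1.0 or 5.0 μM.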

Bos taurus [20] = species: Bos taurus; assay: Displacement of [3H]-colchicine from bovine brain tubulin at 1 uM after 10 mins by DEAE-cellulose filter method relative to control; type: tissue-based; method in brief: as §3

IC50 [2] [nM] | IC50 [10] [nM] | IC50 [12] [nM] | SMILES | IC50 (Chorioallantoic membrane [1]) [nM] | EC50 [3] [nM] | IC50 (MDA-MB-435) [nM] | IC50 (HeLa [5]) [nM] | Ratio [6] | Ratio IC50 [7] | IC50 (A-431) [nM] | IC50 (SK-OV-3 [8]) [nM] | Ratio IC50 [9] | IC50 (U-251) [nM] | IC50 (SK-OV-3 [11]) [nM] | IC50 (HeLa [13]) [nM] | further results
 |  |  | C#Cc1cccc(Nc2ncnc3cc(OCCOC)c(OCCOC)cc23)c1 [ERLOTINIB] | 3100 |  |  |  |  |  |  |  |  |  |  |  | 
5 | 7.8 | 9.3 | COc1ccc2c(c1)CCCN2c1nc(C)nc2ccccc12 | 3100 | 3 | 1.1 | 1.2 | 2.7 | 1 | 2.5 | 1.5 | 1.5 | 3.1 | 2.2 | 1.2 | Ratio IC50 (Chorioallantoic membrane [4]): 9.4
 |  |  | COc1ccc(N(C)c2ncnc3ccccc23)cc1 |  | 8.2 | 7.1 |  | 1.2 | 0.9 |  | 10.4 | 1.4 |  | 14.3 | 8.6 | 
 |  |  | COc1ccc(/C=C\c2cc(OC)c(OC)c(OC)c2)cc1O [COMBRETASTATIN A4] |  | 9.8 |  |  |  |  |  |  |  |  |  |  | 
 |  |  | COc1cccc2cc(N(C)c3nc(Cl)nc4ccccc34)ccc12 |  | 1.9 | 1.4 | 1.6 | 1.4 | 0.6 |  | 2.8 | 0.9 |  | 2.6 | 2.8 | 
8.7 | 232 | 14.7 | CSc1ccc(N(C)c2nc(C)nc3ccccc23)cc1 |  |  |  |  |  |  | 2.9 |  |  | 4.9 |  |  | inhibition (Bos taurus [19]): 99%; inhibition (Bos taurus [20]): 91%
 |  |  | CSc1ccc(N(C)c2nc(Cl)nc3ccccc23)cc1 |  | 2.7 | 2.7 | 3.2 | 1 | 0.6 |  | 3.3 | 1.1 |  | 3.5 | 5 | 
10.6 | 29.4 | 16.8 | COc1cccc2cc(N(C)c3nc(C)nc4ccccc34)ccc12 |  | 2.4 | 2 | 1.7 | 1.2 | 0.7 | 5.3 | 2.9 | 1.2 | 4.2 | 3.5 | 2.5 | inhibition (Bos taurus [19]): 98%; inhibition (Bos taurus [20]): 88%
 |  |  | CSc1ccc(N(C)c2ncnc3ccccc23)cc1 |  | 12.3 | 7.8 | 7.3 | 1.6 | 0.6 |  | 13.6 | 1.1 |  | 15.6 | 8.5 | 
3.6 | 76.6 | 97.5 | COc1ccc(N(C)c2nc(Cl)nc3ccccc23)cc1 | 130000 |  |  |  |  |  | 1.2 |  |  | 32.5 |  |  | inhibition (Bos taurus [19]): 99%; inhibition (Bos taurus [20]): 92%

SMILES | IC50 [2] [nM] | IC50 [10] [nM] | IC50 [12] [nM] | IC50 (Chorioallantoic membrane [1]) [nM] | EC50 [3] [nM] | IC50 (MDA-MB-435) [nM] | IC50 (HeLa [5]) [nM] | Ratio [6] | Ratio IC50 [7] | IC50 (A-431) [nM] | IC50 (SK-OV-3 [8]) [nM] | Ratio IC50 [9] | IC50 (U-251) [nM] | IC50 (SK-OV-3 [11]) [nM] | IC50 (HeLa [13]) [nM] | further results
COc1ccc2c(c1)CCCN2c1ncnc2ccccc12 | 48.9 | 54 | 111 |  | 23.4 | 12.4 | 13.1 | 1.9 | 0.8 | 16.3 | 18.1 | 1.3 | 27.8 | 23.4 | 16.8 | 
COc1ccc(N(C)c2nc(C)nc3ccccc23)cc1 [VERUBULIN] | 2.8 | 5.6 | 8.4 | 2800 | 2.1 | 1.7 | 1.5 | 1.2 | 0.8 | 0.9 | 2.2 | 1.2 |  | 2.6 | 2 | Ratio IC50 [14]: 2; Ratio IC50 [15]: 61; Ratio IC50 [16]: 15; Ratio IC50 [17]: 2; Ratio IC50 [18]: 15
COc1ccc2c(c1)CCCN2c1nc(Cl)nc2ccccc12 |  | 80.6 | 55.2 | 41400 | 2 | 0.7 |  |  |  | 1.8 | 0.8 |  | 14.8 | 1 | 0.6 | 
